Experimental data: ChEMBL document CHEMBL1126297, “Synthesis and evaluation of analogues of (Z)-1-(4-methoxyphenyl)-2-(3,4,5-trimethoxyphenyl)ethene as potential cytotoxic and antimitotic agents” (J Med Chem, 1992)

Assays:
Type in all cases: functional
SK-MEL-5 = experiment: Compound was evaluated for cytotoxicity against human SKMEL-5 melanoma cell line.; conditions: read-out: ED50 (the source's name)
Summary of the method: (§1)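 MTT colorimetric assay run in the Purdue Cell Culture Laboratory. Poorly water-soluble compounds were serially diluted in DMSO and added as 0.5 μL aliquots per well. Cells were incubated with compound for 6 days before MTT was added. […] The reported ED50 is the mean of two determinations.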

HT-29 = experiment: Cytotoxicity against human HT-29 colon cell line.; conditions: read-out: ED50 (the source's name); summary of the method: as §1
MCF7 = experiment: Cytotoxicity against human MCF-7 breast cancer cell line.; conditions: read-out: ED50 (the source's name); summary of the method: as §1
A549 = experiment: Compound was evaluated for cytotoxicity against human A-549 non-small cell lung cancer cell line.; conditions: read-out: ED50 (the source's name); summary of the method: as §1
MLM [1] = experiment: Compound was evaluated for cytotoxicity against human MLM melanoma cell line.; conditions: read-out: ED50; summary of the method: as §1
MLM [2] = experiment: Cytotoxicity against human MLM melanoma cell line.; conditions: read-out: ED50 (the source's name); summary of the method: as §1
Bos taurus = organism: Bos taurus; experiment: Inhibition of tubulin polymerization
Summary of the method: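 Bovine brain tubulin, purified to electrophoretic homogeneity, was preincubated at 37 °C with a range of compound concentrations and then chilled on ice. GTP was added and polymerization followed at 37 °C by turbidity at 350 nm. Extent was read at 20 min against two controls per experiment, and IC50 was determined graphically. Actives were run in ≥3 independent assays, inactives (IC50 > 40 μM) in ≥2.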

SMILES | IC50 (Bos taurus) [µM] | EC50 (SK-MEL-5) [µM] | EC50 (HT-29) [µM] | EC50 (MCF7) [µM] | EC50 (A549) [µM] | EC50 (MLM [1]) [µM] | EC50 (MLM [2]) [µM]
COc1cccc2c1C(=O)c1c(O)c3c(c(O)c1C2=O)C[C@@](O)(C(=O)CO)C[C@@H]3O[C@H]1C[C@H](N)[C@H](O)[C@H](C)O1 [DOXORUBICIN] |  | 0.032 | 0.055 | 0.031 | 0.029 | 0.13 | 
COc1ccc(/C=C\c2cc(OC)c(O[Si](C)(C)C(C)(C)C)c(OC)c2)cc1 | > 40 | > 25 | 9 | > 25 | > 25 |  | > 25
COC(=O)/C(=C/c1ccc(OC)cc1)c1cc(OC)c(OC)c(OC)c1 | > 40 | 6.4 | 0.5 | 2 | 1.1 |  | 9.6
COc1ccc(CC2c3cc(OC)c(OC)c(OC)c3CCN2C)cc1 (stereo not drawn) | > 40 | 8.8 | 9.7 | 22.7 | 11.4 |  | > 25
COc1ccc(CC2NCCc3c2cc(OC)c(OC)c3OC)cc1 (stereo not drawn) | > 40 | > 25 | 20.2 | > 25 | 19.3 |  | > 25
COc1cccc(/C=C(/C(=O)O)c2cc(OC)c(OC)c(OC)c2)c1 | > 40 | 0.05 | 0.12 | > 25 | 0.025 |  | > 25
COc1cc2ccc3cccc(OC)c3c2c(OC)c1OC | > 40 | 1.3 | 1.9 | 1.8 | 5.7 |  | 21.4

The next lines start with results.

IC50 (Bos taurus) [µM] | SMILES | EC50 (SK-MEL-5) [µM] | EC50 (HT-29) [µM] | EC50 (MCF7) [µM] | EC50 (A549) [µM] | EC50 (MLM [1]) [µM] | EC50 (MLM [2]) [µM]
> 40 | CCNC(=O)/C(=C/c1ccc(OC)cc1)c1cc(OC)c(OC)c(OC)c1 | 7.05 | 1.8 | 3.7 | 3.4 |  | > 25
> 40 | COc1ccc(/C=C/c2cc(OC)c(OCc3ccccc3)c(OC)c2)cc1 | > 25 | 17.8 | > 25 | > 25 |  | > 25
> 40 | COc1ccc(/C=C/c2cc(OC)c(OC(C)=O)c(OC)c2)cc1 | 10.2 | 11.7 | 19.4 | 16.4 |  | 21
> 40 | COc1ccc(C(O)c2cc(OC)c(OC)c(OC)c2)cc1 (stereo not drawn) | 1.5 | 1.2 | 1.9 | 1.5 |  | 16.8
2 | COc1cc(/C=C\c2ccc(C)cc2)cc(OC)c1OC | 0.00083 | 0.0023 | 0.024 | 0.00094 |  | 0.0066
7.9 | COc1ccc(CCc2cc(OC)c(OC)c(OC)c2)cc1 | 1.4 | 2.5 | 1.6 | 1.8 |  | 1.8
10 | CCOc1ccc(CCc2cc(OC)c(OC)c(OC)c2)cc1 | 0.17 | 0.18 | 0.19 | 0.19 |  | 0.27
